Assay results reported in paper PMC12753540 (Investigational New Drugs, 2025).
Values joined by “and” are separate entries in the source; they are usually repeats but may differ in a detail not shown here. Equal entries are not always repeated. Marks after values point to notes of the source that are not given here.

Experiments:
[1] = Phase 1 study: safety and tolerability; type: in vivo, human (Japanese patients with advanced solid tumors)
In short: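 Oral dosing was 240 mg BID on Days 1–7 (Cohort 1) or 160 mg BID on Days 1–14 (Cohort 2) of 28-day cycles, after a single dose on C0D1, using a rolling-6 escalation design. DLTs were assessed over Cycles 0 and 1. AEs were coded by MedDRA and graded by CTCAE v4.03. The TEAE window ran from first dose to 30 (+7) days after the last dose or discontinuation. Relatedness was judged by the investigator. Data were summarized descriptively for all patients who received ≥1 dose.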

[2] = system: advanced solid malignancies; test: Phase 1 study: antitumor activity; type: in vivo, human (Japanese patients); details: for Best overall response: Complete response / Best overall response: Partial response: confirmed; for Best overall response: Stable disease: maintained ≥ 7 weeks from Cycle 1 Day 1; for Median PFS: Kaplan-Meier, data cutoff May 25, 2023
In short: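 Oral twice-daily dosing on Days 1–7 of 28-day cycles, after a single oral dose on C0D1 (4-day Cycle 0). Tumors were imaged by CT or MRI at baseline, then by the same method every 8 weeks (±1 week) until progression, per RECIST 1.1. CR/PR needed confirmation ≥4 weeks later, and SD had to last ≥7 weeks from C1D1. ORR was limited to measurable disease, with Clopper-Pearson 95% CI; PFS by Kaplan–Meier.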

[3] = Phase 1 study: plasma pharmacokinetics, non-compartmental analysis; type: in vivo, human (Japanese patients); details: for tmax, Median (range) / Cmax / Vd/F / half-life: oral; for tmax, Median (range) / Cmax / Vd/F / half-life / Tmax: plasma; for Cmax / Vd/F / half-life / Tmax: human; for Vd/F: Arithmetic mean (SD); for half-life: t1/2, Arithmetic mean (SD); for Tmax: po, Median (range)
advanced solid tumors = details: monotherapy, cited from earlier work
[4] = cited from earlier work
[5] = system: advanced gastric cancer, metastatic melanoma, non-small-cell lung cancer; details: in combination with durvalumab; phase 2 studies; cited from earlier work
[6] = Cohort 1 240 mg BID (n = 6), Any grade
[7] = Cohort 2 160 mg BID (n = 6), Any grade
[8] = Multiple-dose administration, Cohort 1 240 mg BID (n = 6)
[9] = Multiple-dose administration, Cohort 2 160 mg BID (n = 6)
[10] = Single-dose administration, Cohort 1 240 mg (n = 6)
[11] = Single-dose administration, Cohort 2 160 mg (n = 6)
[12] = 160 mg, Single-dose administration, Cohort 2 160 mg (n = 6)
[13] = 240 mg, Single-dose administration, Cohort 1 240 mg (n = 6)

C[C@@H]1COCCN1c1cc(C2([S@](C)(=N)=O)CC2)nc(-c2cc[nH]c3nccc2-3)n1 [ceralasertib]
Any DLT ([1]; Cohort 1 240 mg BID (n = 6)): 1 (16.7)* n (%) | Any SAE ([1]; Cohort 1 240 mg BID (n = 6)): 0 n (%) | Any SAE related to treatment ([1]; Cohort 1 240 mg BID (n = 6)): 0 n (%) | Any SAE related to treatment, Grade ≥ 3 ([1]; Cohort 1 240 mg BID (n = 6)): 0 n (%) | Any SAE, Grade ≥ 3 ([1]; Cohort 1 240 mg BID (n = 6)): 0 n (%) | Any TEAE ([1]; Cohort 1 240 mg BID (n = 6)): 6 (100) n (%) | Any TEAE leading to death ([1]; Cohort 1 240 mg BID (n = 6)): 0 n (%) | Any TEAE leading to discontinuation of ceralasertib ([1]; Cohort 1 240 mg BID (n = 6)): 1 (16.7)* n (%) | Any TEAE leading to discontinuation of ceralasertib, Related to treatment ([1]; Cohort 1 240 mg BID (n = 6)): 1 (16.7)* n (%) | Any TEAE leading to dose interruption of ceralasertib ([1]; Cohort 1 240 mg BID (n = 6)): 0 n (%) | Any TEAE leading to dose interruption of ceralasertib, Related to treatment ([1]; Cohort 1 240 mg BID (n = 6)): 0 n (%) | Any TEAE leading to dose reduction of ceralasertib ([1]; Cohort 1 240 mg BID (n = 6)): 1 (16.7) n (%) | Any TEAE leading to dose reduction of ceralasertib, Related to treatment ([1]; Cohort 1 240 mg BID (n = 6)): 1 (16.7) n (%) | Any TEAE, Grade ≥ 3 ([1]; Cohort 1 240 mg BID (n = 6)): 1 (16.7)* n (%) | Any TRAE ([1]; Cohort 1 240 mg BID (n = 6)): 5 (83.3) n (%) | Any TRAE leading to death ([1]; Cohort 1 240 mg BID (n = 6)): 0 n (%) | Any TRAE, Grade ≥ 3 ([1]; Cohort 1 240 mg BID (n = 6)): 1 (16.7)* n (%) | TEAE: Anemia [1, 6]: 3 n (%) | TEAE: Constipation [1, 6]: 2 n (%) | TEAE: Nausea [1, 6]: 3 n (%) | TEAE: Neutrophil count decreased [1, 6]: 2 n (%) | TEAE: Platelet count decreased [1, 6]: 2 n (%) | Any DLT ([1]; Cohort 2 160 mg BID (n = 6)): 1 (16.7)^† n (%) | Any SAE ([1]; Cohort 2 160 mg BID (n = 6)): 2 (33.3) n (%) | Any SAE related to treatment ([1]; Cohort 2 160 mg BID (n = 6)): 1 (16.7)^† n (%) | Any SAE related to treatment, Grade ≥ 3 ([1]; Cohort 2 160 mg BID (n = 6)): 1 (16.7)^† n (%) | Any SAE, Grade ≥ 3 ([1]; Cohort 2 160 mg BID (n = 6)): 2 (33.3) n (%) | Any TEAE ([1]; Cohort 2 160 mg BID (n = 6)): 6 (100) n (%) | Any TEAE leading to death ([1]; Cohort 2 160 mg BID (n = 6)): 0 n (%) | Any TEAE leading to discontinuation of ceralasertib ([1]; Cohort 2 160 mg BID (n = 6)): 0 n (%) | Any TEAE leading to discontinuation of ceralasertib, Related to treatment ([1]; Cohort 2 160 mg BID (n = 6)): 0 n (%) | Any TEAE leading to dose interruption of ceralasertib ([1]; Cohort 2 160 mg BID (n = 6)): 1 (16.7)^† n (%) | Any TEAE leading to dose interruption of ceralasertib, Related to treatment ([1]; Cohort 2 160 mg BID (n = 6)): 1 (16.7)^† n (%) | Any TEAE leading to dose reduction of ceralasertib ([1]; Cohort 2 160 mg BID (n = 6)): 1 (16.7)^† n (%) | Any TEAE leading to dose reduction of ceralasertib, Related to treatment ([1]; Cohort 2 160 mg BID (n = 6)): 1 (16.7)^† n (%) | Any TEAE, Grade ≥ 3 ([1]; Cohort 2 160 mg BID (n = 6)): 2 (33.3) n (%) | Any TRAE leading to death ([1]; Cohort 2 160 mg BID (n = 6)): 0 n (%) | Any TRAE, Grade ≥ 3 ([1]; Cohort 2 160 mg BID (n = 6)): 1 (16.7)^† n (%) | TEAE: Anemia [1, 7]: 4 n (%) | TEAE: Nausea [1, 7]: 4 n (%) | TEAE: Platelet count decreased [1, 7]: 4 n (%) | TEAE: White blood cell count decreased [1, 7]: 3 n (%) | Patients with grade ≥ 3 treatment-emergent adverse event ([1]; both cohorts, 12 patients treated): 3 patients | Overall tolerability ([1]; monotherapy, both regimens): well tolerated with an acceptable safety profile | Patients with low grade (grade ≤ 2) events only ([1]; of 12 patients enrolled): 9 patients | Best overall response: Not evaluable ([2]; Cohort 1 240 mg BID (n = 6)): 1 (16.7) n (%) | Best overall response: Not evaluable, No post-baseline assessment ([2]; Cohort 1 240 mg BID (n = 6)): 1 (16.7) n (%) | Best overall response: Objective response ([2]; Cohort 1 240 mg BID (n = 6)): 0 n (%) | Best overall response: Progressive disease ([2]; Cohort 1 240 mg BID (n = 6)): 3 n (%) and 3 (50.0) n (%) | Best overall response: Complete response ([2]; Cohort 1 240 mg BID (n = 6)): 0 n (%) | Best overall response: Partial response ([2]; Cohort 1 240 mg BID (n = 6)): 0 n (%) | Best overall response: Stable disease ([2]; Cohort 1 240 mg BID (n = 6)): 2 n (%) and 2 (33.3) n (%) | Median PFS ([2]; Cohort 1 240 mg BID): 2.1 months | Best overall response: Not evaluable ([2]; Cohort 2 160 mg BID (n = 6)): 0 n (%) | Best overall response: Not evaluable, No post-baseline assessment ([2]; Cohort 2 160 mg BID (n = 6)): 0 n (%) | Best overall response: Objective response ([2]; Cohort 2 160 mg BID (n = 6)): 0 n (%) | Best overall response: Progressive disease ([2]; Cohort 2 160 mg BID (n = 6)): 2 n (%) and 2 (33.3) n (%) | Best overall response: Complete response ([2]; Cohort 2 160 mg BID (n = 6)): 0 n (%) | Best overall response: Partial response ([2]; Cohort 2 160 mg BID (n = 6)): 0 n (%) | Best overall response: Stable disease ([2]; Cohort 2 160 mg BID (n = 6)): 4 n (%) and 4 (66.7) n (%) | Median PFS ([2]; Cohort 2 160 mg BID): 3.3 months | Patients with best objective response of stable disease ([2]; both cohorts in total, 12 patients): 6 patients | AUCss, Geometric mean (CV%) [3, 8]: 94,970 (20.38) ng x h/mL | AUCss,last, Geometric mean (CV%) [3, 8]: 92,140 (20.55) ng x h/mL | CLss/F, Arithmetic mean (SD) [3, 8]: 2.568 (0.4725) L/h | Css,max, Geometric mean (CV%) [3, 8]: 11,970 (16.26) ng/mL | tss,max, Median (range) ([3]; Multiple-dose administration, Cohort 1 240 mg BID (n = 6), Cycle 1 Day 7): 1.97 (0.95–2.83) h | AUCss, Geometric mean (CV%) [3, 9]: 57,400 (17.41) ng x h/mL | AUCss,last, Geometric mean (CV%) [3, 9]: 56,020 (17.05) ng x h/mL | CLss/F, Arithmetic mean (SD) [3, 9]: 2.822 (0.4864) L/h | Css,max, Geometric mean (CV%) [3, 9]: 8132 (16.01) ng/mL | tss,max, Median (range) ([3]; Multiple-dose administration, Cohort 2 160 mg BID (n = 6), Cycle 1 Day 8): 1.87 (0.52–2.92) h | AUC(0–12), Geometric mean (CV%) [3, 10]: 54,260 (12.8) ng x h/mL | AUCinf, Geometric mean (CV%) [3, 10]: 102,800 (20.67) ng x h/mL | AUClast, Geometric mean (CV%) [3, 10]: 100,700 (19.14) ng x h/mL | CL/F, Arithmetic mean (SD) [3, 10]: 2.4 L/h and 2.375 (0.4926) L/h | Vz/F, Arithmetic mean (SD) [3, 10]: 40.47 (7.307) L | t1/2, Arithmetic mean (SD) [3, 10]: 12.24 (3.472) h | tmax, Median (range) [3, 10]: 2.04 (1.98–3.97) h | AUC(0–12), Geometric mean (CV%) [3, 11]: 39,160 (16.33) ng x h/mL | AUCinf, Geometric mean (CV%) [3, 11]: 71,440 (29.19) ng x h/mL | AUClast, Geometric mean (CV%) [3, 11]: 69,120 (25.54) ng x h/mL | CL/F, Arithmetic mean (SD) [3, 11]: 2.3 L/h and 2.318 (0.6707) L/h | Vz/F, Arithmetic mean (SD) [3, 11]: 43.03 (8.284) L | tmax, Median (range) [3, 11]: 1.92 (0.85–2.13) h | Cmax ([3]; 160 mg): 6550 ng/mL | Vd/F ([3]; 160 mg, Vss/F, Multiple-dose administration, Cohort 2 160 mg BID (n = 6)): 35.3 L | half-life [3, 12]: 13.9 h | Cmax ([3]; 240 mg): 7670 ng/mL | Vd/F ([3]; 240 mg, Vss/F, Multiple-dose administration, Cohort 1 240 mg BID (n = 6)): 33.8 L | Vd/F ([3]; 240 mg, Vz/F, Single-dose administration, Cohort 1 240 mg (n = 6)): 40.5 L | half-life [3, 13]: 12.2 h | Tmax [3, 12]: 1.9 h | Tmax [3, 13]: 2 h | Accumulation of ceralasertib in plasma ([3]; multiple administrations at 160 mg or 240 mg): up to 1.8 fold | Arithmetic mean TCP ([3]; range across both cohorts, multiple dosing): 0.82–0.94 | Dose proportionality of exposure ([3]; single and multiple dosing, 160 mg and 240 mg): A trend suggesting a dose-proportional increase in exposure | Disease control (evaluable patients) (advanced solid tumors; 39 of 66 evaluable patients): 59% | Confirmed partial response (advanced solid tumors; 66 evaluable patients): 5 n | Stable disease or unconfirmed PR (advanced solid tumors; 66 evaluable patients): 34 n | Median tmax ([4]; Caucasian patients, PATRIOT study): 0.5 to 4 h | Mean t1/2 after single dosing ([4]; PATRIOT studies, at higher doses): 11.2 to 12.8 h | Objective response rates (ORR) [5]: 14 to 31%
